These results are taken from ChEMBL document CHEMBL1145189, “Synthesis and evaluation of S-acyl-2-thioethyl esters of modified nucleoside 5'-monophosphates as inhibitors of hepatitis C virus RNA replication” (J Med Chem, 2005).

What is called IC50 is the concentration that inhibits the measured activity by half. As usually defined, the EC50 is the concentration needed to bring the measured effect to its halfway point. Read a low EC50 as greater potency. The term CC50 denotes the concentration giving 50% cytotoxicity.

A short description of test [1]: Inhibitory concentration against hepatitis C virus NS5B-mediated RNA synthesis in HBI10A cells. In kind it is functional, cell-based. Conditions: Homo sapiens.
A short description of test [2]: Effective concentration against hepatitis C virus RNA replication in a subgenomic bicistronic replicon in HBI10A cells. It counts as functional, cell-based. Conditions: Homo sapiens. The gist of the method: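 Stable Huh-7-derived HBI10A hepatoma line carrying a subgenomic bicistronic HCV replicon. Compound incubated with cells for 24 h. Relative replicon RNA then quantified by in situ ribonuclease protection assay.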

For test [3], the system named is CHO. The experiment in a line: Effect of compound (10000 uM) on growth of CHO cells measured as population doublings from the beginning of the experiment as percent of controls after 20 hr of treatment (harvested at 20h of treatment). It counts as functional, Cricetulus griseus. Summed up:
(§1)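 Exponentially growing CHO (clone WBL) monolayers treated for 20 h without S-9. DMSO stock diluted 100-fold into medium, giving 1% v/v DMSO as vehicle control. Cultures harvested at 20, 30 or 42 h after dosing. Growth expressed as population doublings from start of experiment as a percentage of controls.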

Test [4] deals with CHO. The experiment in a line: Effect of compound (10000 uM) on growth of CHO cells measured as population doublings from the beginning of the experiment as percent of controls after 20 hr of treatment (harvested at 30h of treatment). In kind it is functional, Cricetulus griseus. The gist of the method: as §1
In test [5] the test system is CHO. The experiment in a line: Effect of compound (10000 uM) on growth of CHO cells measured as population doublings from the beginning of the experiment as percent of controls after 20 hr of treatment (harvested at 42h of treatment). It counts as functional, Cricetulus griseus. Summed up:
as §1

Test [6] concerns CHO. The experiment in a line: Percent of CHO cells with chromosomal aberrations were determined at 10000 uM compound after 20 hr of treatment (harvested at 20h of treatment). It counts as functional, Cricetulus griseus. The gist of the method: (§2)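 CHO (clone WBL) monolayers treated for 20 h without S-9, with DMSO stock diluted 100-fold into medium. Harvest at 20, 30 or 42 h after dosing; colcemid added 1–2 h before harvest for metaphase arrest. Cells fixed, and 200 cells scored per point for % aberrant cells. Points not scored where toxicity prevented it. Comparison against concurrent controls.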

Test [7] has as its system CHO. The experiment in a line: Percent of CHO cells with chromosomal aberrations were determined at 10000 uM compound after 20 hr of treatment (harvested at 30h of treatment). It counts as functional, Cricetulus griseus. Summed up:
as §2

Test [8] has as its system CHO. The experiment in a line: Percent of CHO cells with chromosomal aberrations were determined at 10000 uM compound after 20 hr of treatment (harvested at 42h of treatment). It counts as functional, Cricetulus griseus. Summed up: as §2
A short description of test [9]: Cytotoxic concentration of compound in human HBI10A cells infected with hepatitis C virus in MTS assay. In kind it is functional. The gist of the method:
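MTS cytotoxicity run on samples parallel to the replicon assay, at the same time (24 h compound exposure). Cells plated at 2.0 × 10⁴/well and compound added next day at 2× in medium. Incubation at 37 °C, 5% CO₂. MTS reagent added for 1 h, then absorbance read at 490 nm.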
For orientation: Formazan colour is commonly taken as a measure of viable cells.

The structures appear in SMILES notation. Some results are limits rather than exact numbers.

The compound `Nc1nc2c(ncn2[C@@H]2O[C@H](CO)C[C@H]2O)c(=O)[nH]1` had an IC50 in test [1] of 0.6 µM. Besides, the EC50 in test [2] is > 50 µM.

For `Nc1ccn([C@H]2CC[C@@H](CO)O2)c(=O)n1` [ZALCITABINE], the Growth is reported as 65% with CHO [3], 101% in the test on CHO [4] and 105% in the test with CHO [5]. The figures for the Aberrant cells in the test on CHO [6], with CHO [7] and in the test on CHO [8] were 9.5%, 8% and 3%, respectively.

For the compound `CO[C@@H]1[C@H](O)[C@@H](COP(=O)(OCCSC(=O)C(C)(C)C)OCCSC(=O)C(C)(C)C)O[C@H]1n1cnc2c(O)nc(N)nc21`, the EC50 in test [2] is > 50 µM. For the same compound, in [9], the CC50 was > 50 µM.

In the case of `Nc1nc(O)c2ccn([C@@H]3O[C@H](CO)C[C@H]3O)c2n1`, the IC50 in test [1] was 0.08 µM. The EC50 in test [2] was > 50 µM.
